Assay results reported in ChEMBL document CHEMBL4138258 (ACS Med Chem Lett, 2017).
pEC50, pIC50: −log10 of the molar value. ≈ marks a conversion by molar mass, not a printed value. Calls of active or inactive are those of the source.

Legend:
[1] = test system: Rattus norvegicus; assay: Analgesic activity in Sprague-Dawley rat MIA-induced osteoarthritic pain model assessed as increase in paw withdrawal threshold at 3 mg/kg, ip by von Frey filaments assay; format: functional, organism-based
In short: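 Rat MIA osteoarthritis pain model, with analgesia read as von Frey paw withdrawal threshold. In blocking runs, 3 mg/kg IP agonist was combined with the CB2 antagonist AR401733 (10 mg/kg PO) or the CB1 antagonist rimonabant (10 mg/kg PO).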

[2] = test system: Rattus norvegicus; assay: Toxicity in Sprague-Dawley rat MIA-induced osteoarthritic pain model assessed as induction of tachyphylaxis at 10 mg/kg, ip administered twice daily for 5 days measured 1 hr post dose at 1 day interval for 5 days during compound dosing; format: organism-based; conditions: in vivo
In short: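 MIA-treated rats were dosed IP twice daily for 5 days. Reversal of hypersensitivity was measured by von Frey paw withdrawal threshold 1 h after the morning dose on days 1, 3 and 5. Morphine was given on the same regimen for comparison.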

[3] = target: Cannabinoid receptor 2 (Homo sapiens, UniProt P34972); assay: Agonist activity at recombinant human CB2 receptor expressed in HEK293 cells assessed as increase in beta arrestin recruitment measured after 2 to 3 hrs by PathHunter assay relative to CP55940; format: functional, cell-based
Chain of Cannabinoid receptor 2 (Homo sapiens, UniProt P34972) (P34972 whole entry): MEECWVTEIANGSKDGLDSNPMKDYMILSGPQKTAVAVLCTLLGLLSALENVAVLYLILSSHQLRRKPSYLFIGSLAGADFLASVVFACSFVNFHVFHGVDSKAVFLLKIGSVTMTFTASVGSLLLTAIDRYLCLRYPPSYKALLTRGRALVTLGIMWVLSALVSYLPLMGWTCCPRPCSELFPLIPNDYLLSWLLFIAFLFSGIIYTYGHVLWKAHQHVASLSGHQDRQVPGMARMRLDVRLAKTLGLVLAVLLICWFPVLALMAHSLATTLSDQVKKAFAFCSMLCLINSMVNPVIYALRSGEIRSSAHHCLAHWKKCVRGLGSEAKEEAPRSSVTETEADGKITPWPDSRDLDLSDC

[4] = target: T1, Cannabinoid receptor 2 (Rattus norvegicus, UniProt Q9QZN9); assay: Agonist activity at recombinant rat CB2 receptor expressed in HEK293 cells assessed as increase in beta arrestin recruitment measured after 2 to 3 hrs by PathHunter assay; format: functional, cell-based
T1 sequence (Q9QZN9 whole entry): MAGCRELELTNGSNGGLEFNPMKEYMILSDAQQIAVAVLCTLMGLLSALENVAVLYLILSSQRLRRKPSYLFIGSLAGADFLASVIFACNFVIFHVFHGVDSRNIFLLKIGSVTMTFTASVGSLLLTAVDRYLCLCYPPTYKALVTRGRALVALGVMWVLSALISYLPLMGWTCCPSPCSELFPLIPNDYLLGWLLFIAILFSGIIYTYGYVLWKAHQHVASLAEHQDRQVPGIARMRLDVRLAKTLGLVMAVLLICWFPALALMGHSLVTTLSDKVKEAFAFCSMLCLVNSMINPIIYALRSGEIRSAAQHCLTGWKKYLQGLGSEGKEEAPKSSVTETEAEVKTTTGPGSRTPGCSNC

[5] = target: T2, Cannabinoid receptor 2 (Rattus norvegicus) (UniProt Q9QZN9); assay: Agonist activity at recombinant rat CB2 receptor expressed in HEK293 cells assessed as increase in beta arrestin recruitment measured after 2 to 3 hrs by PathHunter assay relative to CP55940; format: functional, cell-based
T2 sequence (whole entry): T1 sequence (Q9QZN9 whole entry)
In short: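 Beta-arrestin recruitment EC50 is the mean of three or more independent experiments (logSD < 0.4). Intrinsic activity (Emax) is expressed relative to CP-55,940 set at 100.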

[6] = target: Cannabinoid receptor 1 (Rattus norvegicus, UniProt P20272); assay: Agonist activity at recombinant rat CB1 receptor expressed in HEK293 cells assessed as increase in beta arrestin recruitment measured after 2 to 3 hrs by PathHunter assay; format: functional, cell-based
Chain of Cannabinoid receptor 1 (P20272 whole entry): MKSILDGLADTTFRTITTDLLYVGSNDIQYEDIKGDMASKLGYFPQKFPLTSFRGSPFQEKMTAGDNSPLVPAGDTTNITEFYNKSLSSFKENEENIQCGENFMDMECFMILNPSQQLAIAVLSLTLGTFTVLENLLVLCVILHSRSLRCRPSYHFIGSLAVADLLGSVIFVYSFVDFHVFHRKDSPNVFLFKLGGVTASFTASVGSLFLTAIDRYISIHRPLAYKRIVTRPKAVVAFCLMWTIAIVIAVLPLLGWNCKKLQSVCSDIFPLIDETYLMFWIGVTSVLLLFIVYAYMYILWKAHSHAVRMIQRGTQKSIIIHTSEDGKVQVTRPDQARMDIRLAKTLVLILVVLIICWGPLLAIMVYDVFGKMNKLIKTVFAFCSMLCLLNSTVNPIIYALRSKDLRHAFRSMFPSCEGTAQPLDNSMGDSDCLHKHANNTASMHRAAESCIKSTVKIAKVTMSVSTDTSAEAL

[7] = target: T2, Cannabinoid receptor 2 (Rattus norvegicus); assay: Induction of recombinant HA-tagged rat CB2 receptor internalization expressed in CHOK1 cells at 10 uM measured after 1 hr by time-resolved flow cytometry relative to CP55940; format: functional, cell-based
[8] = Half life in human liver microsomes; format: ADME, microsome
[9] = Half life in rat liver microsomes; format: ADME, microsome
[10] = Half life in mouse liver microsomes; format: ADME, microsome
[11] = Ratio of drug level in brain to plasma in Sprague-Dawley rat at 3 mg/kg, po measured after 2 hrs; format: ADME, organism-based; conditions: brain and plasma, read-out: BPR
[12] = Protein binding in mouse plasma assessed as unbound fraction; format: ADME, cell-free
[13] = Protein binding in rat plasma assessed as unbound fraction; format: ADME, cell-free
[14] = Protein binding in dog plasma assessed as unbound fraction; format: ADME, cell-free, Canis lupus familiaris
[15] = Protein binding in monkey plasma assessed as unbound fraction; format: ADME, cell-free, Macaca mulatta; conditions: rhesus monkey
[16] = Protein binding in human plasma assessed as unbound fraction; format: ADME, cell-free
[17] = test system: Rattus norvegicus; assay: Analgesic activity in po dosed Sprague-Dawley rat MIA-induced osteoarthritic pain model assessed as increase in paw withdrawal threshold after 1 hr by von Frey filaments assay; format: functional
In short: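 Von Frey paw withdrawal thresholds were read 1 h post-dose to assess late-phase hypersensitivity. ED50 was derived from the dose-response.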

[18] = test system: Rattus norvegicus; assay: Inhibition of paw withdrawal threshold in Sprague-Dawley rat MIA-induced osteoarthritic pain model at 10 mg/kg, po measured up to 4 hrs; format: organism-based; conditions: in vivo
[19] = test system: Rattus norvegicus; assay: Analgesic activity in Sprague-Dawley rat MIA-induced osteoarthritic pain model assessed as increase in paw withdrawal threshold at 3 mg/kg, po after 1 hr in presence of CB2 inverse agonist AR401733 by von Frey filaments assay; format: functional, organism-based
[20] = test system: Rattus norvegicus; assay: Analgesic activity in Sprague-Dawley rat MIA-induced osteoarthritic pain model assessed as increase in paw withdrawal threshold at 3 mg/kg, po after 1 hr in presence of CB2 antagonist […] by von Frey filaments assay; format: functional, organism-based
[21] = test system: Rattus norvegicus; assay: Analgesic activity in Sprague-Dawley rat MIA-induced osteoarthritic pain model assessed as increase in paw withdrawal threshold at 3 mg/kg, po after 1 hr in presence of CB2 antagonist SR144528 by von Frey filaments assay; format: functional, organism-based
[22] = test system: Rattus norvegicus; assay: Analgesic activity in Sprague-Dawley rat MIA-induced osteoarthritic pain model assessed as increase in paw withdrawal threshold at 3 mg/kg, po after 1 hr in presence of CB1 antagonist rimonabant by von Frey filaments assay; format: functional, organism-based
[23] = test system: Rattus norvegicus; assay: Analgesic activity in Sprague-Dawley rat MIA-induced osteoarthritic pain model assessed as increase in paw withdrawal threshold at 3 mg/kg, ip administered twice daily for 5 days measured 1 hr post dose at 1 day interval for 5 days during compound dosing; format: functional, organism-based
In short: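 Rats with MIA-induced late-phase hypersensitivity were dosed IP twice daily for 5 days. Von Frey paw withdrawal thresholds were measured 1 h after the morning dose on days 1, 3 and 5.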

[24] = Aqueous solubility of the compound at pH 2 to 7 using solid samples; format: physicochemical; conditions: aqueous solution
[25] = target: T3, Cytochrome P450 1A2 (Homo sapiens, UniProt P05177); assay: Inhibition of CYP1A2 (unknown origin); format: ADME
T3 sequence (P05177 whole entry): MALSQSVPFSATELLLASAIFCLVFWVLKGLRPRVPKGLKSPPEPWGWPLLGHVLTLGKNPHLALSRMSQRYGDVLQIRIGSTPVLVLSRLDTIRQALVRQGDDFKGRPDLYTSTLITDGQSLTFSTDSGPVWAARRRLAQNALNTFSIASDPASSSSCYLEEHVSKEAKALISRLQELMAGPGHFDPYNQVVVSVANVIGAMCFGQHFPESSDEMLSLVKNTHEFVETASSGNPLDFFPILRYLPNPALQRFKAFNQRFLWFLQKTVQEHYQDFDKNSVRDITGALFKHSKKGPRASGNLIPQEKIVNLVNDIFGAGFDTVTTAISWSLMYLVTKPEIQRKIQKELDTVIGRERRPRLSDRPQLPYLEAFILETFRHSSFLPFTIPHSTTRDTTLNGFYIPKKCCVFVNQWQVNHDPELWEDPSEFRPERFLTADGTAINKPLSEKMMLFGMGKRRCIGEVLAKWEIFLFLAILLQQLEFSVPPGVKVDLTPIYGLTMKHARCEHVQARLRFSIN

[26] = target: Cytochrome P450 2C9 (Homo sapiens, UniProt P11712); assay: Inhibition of CYP2C9 (unknown origin); format: ADME
Chain of Cytochrome P450 2C9 (P11712 whole entry): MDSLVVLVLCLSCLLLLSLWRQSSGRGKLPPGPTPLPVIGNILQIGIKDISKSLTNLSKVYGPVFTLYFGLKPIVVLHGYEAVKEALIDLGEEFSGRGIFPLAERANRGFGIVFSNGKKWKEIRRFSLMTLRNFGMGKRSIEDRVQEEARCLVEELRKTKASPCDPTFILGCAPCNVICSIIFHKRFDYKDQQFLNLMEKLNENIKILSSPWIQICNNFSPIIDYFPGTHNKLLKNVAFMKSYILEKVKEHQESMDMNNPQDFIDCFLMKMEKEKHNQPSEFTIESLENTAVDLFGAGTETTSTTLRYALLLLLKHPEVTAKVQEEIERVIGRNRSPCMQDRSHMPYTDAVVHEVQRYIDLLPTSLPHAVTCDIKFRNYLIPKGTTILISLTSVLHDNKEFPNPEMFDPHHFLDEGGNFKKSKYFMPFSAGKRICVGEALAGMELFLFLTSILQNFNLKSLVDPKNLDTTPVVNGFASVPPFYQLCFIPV

[27] = target: Cytochrome P450 2C19 (Homo sapiens, UniProt P33261); assay: Inhibition of CYP2C19 (unknown origin); format: ADME
Chain of Cytochrome P450 2C19 (P33261 whole entry): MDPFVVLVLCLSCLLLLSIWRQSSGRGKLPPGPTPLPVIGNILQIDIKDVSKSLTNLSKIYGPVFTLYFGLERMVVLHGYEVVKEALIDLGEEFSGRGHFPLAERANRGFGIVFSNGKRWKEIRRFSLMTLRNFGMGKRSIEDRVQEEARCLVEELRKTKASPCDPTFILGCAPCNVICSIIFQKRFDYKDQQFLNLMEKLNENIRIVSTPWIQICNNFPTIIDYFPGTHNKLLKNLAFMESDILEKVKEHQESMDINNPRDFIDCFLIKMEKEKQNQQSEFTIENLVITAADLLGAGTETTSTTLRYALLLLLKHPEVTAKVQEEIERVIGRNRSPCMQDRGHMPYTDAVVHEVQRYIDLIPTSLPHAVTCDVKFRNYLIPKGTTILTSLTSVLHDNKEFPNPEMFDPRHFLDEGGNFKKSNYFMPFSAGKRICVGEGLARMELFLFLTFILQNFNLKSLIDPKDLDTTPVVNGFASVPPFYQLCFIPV

[28] = target: Cytochrome P450 2D6 (Homo sapiens, UniProt P10635); assay: Inhibition of CYP2D6 (unknown origin); format: ADME
Chain of Cytochrome P450 2D6 (P10635 whole entry): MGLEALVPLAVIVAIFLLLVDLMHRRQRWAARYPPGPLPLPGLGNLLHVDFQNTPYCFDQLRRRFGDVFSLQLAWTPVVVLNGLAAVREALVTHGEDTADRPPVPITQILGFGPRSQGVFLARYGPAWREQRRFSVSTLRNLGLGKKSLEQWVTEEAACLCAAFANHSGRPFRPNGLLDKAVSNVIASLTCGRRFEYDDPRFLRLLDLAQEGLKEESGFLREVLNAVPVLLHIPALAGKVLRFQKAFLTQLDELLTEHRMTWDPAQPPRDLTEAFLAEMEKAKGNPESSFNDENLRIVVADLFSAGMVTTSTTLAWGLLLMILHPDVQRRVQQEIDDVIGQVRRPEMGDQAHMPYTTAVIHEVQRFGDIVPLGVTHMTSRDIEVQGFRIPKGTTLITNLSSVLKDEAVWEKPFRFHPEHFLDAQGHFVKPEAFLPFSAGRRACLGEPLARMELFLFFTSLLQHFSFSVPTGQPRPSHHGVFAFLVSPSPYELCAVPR

[29] = target: Cytochrome P450 3A4 (Homo sapiens, UniProt P08684); assay: Inhibition of CYP3A4 (unknown origin); format: ADME
Chain of Cytochrome P450 3A4 (P08684 whole entry): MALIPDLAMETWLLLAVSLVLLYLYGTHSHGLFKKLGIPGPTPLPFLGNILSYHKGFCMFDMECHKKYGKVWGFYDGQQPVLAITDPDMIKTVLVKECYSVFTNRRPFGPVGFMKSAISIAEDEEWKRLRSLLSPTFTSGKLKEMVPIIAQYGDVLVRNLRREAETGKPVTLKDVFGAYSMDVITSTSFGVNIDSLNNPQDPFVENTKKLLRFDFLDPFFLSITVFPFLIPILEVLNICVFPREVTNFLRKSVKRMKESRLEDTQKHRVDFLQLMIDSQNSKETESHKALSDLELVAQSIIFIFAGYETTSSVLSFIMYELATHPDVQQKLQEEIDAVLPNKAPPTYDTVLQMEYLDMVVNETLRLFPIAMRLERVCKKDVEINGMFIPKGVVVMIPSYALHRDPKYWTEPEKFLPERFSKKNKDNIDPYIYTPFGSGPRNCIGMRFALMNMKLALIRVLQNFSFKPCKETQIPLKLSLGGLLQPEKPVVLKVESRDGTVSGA

[30] = target: T4, Voltage-gated inwardly rectifying potassium channel KCNH2 (Homo sapiens, UniProt Q12809); assay: Inhibition of [3H]-astemizole binding to human ERG
T4 sequence (Q12809 whole entry): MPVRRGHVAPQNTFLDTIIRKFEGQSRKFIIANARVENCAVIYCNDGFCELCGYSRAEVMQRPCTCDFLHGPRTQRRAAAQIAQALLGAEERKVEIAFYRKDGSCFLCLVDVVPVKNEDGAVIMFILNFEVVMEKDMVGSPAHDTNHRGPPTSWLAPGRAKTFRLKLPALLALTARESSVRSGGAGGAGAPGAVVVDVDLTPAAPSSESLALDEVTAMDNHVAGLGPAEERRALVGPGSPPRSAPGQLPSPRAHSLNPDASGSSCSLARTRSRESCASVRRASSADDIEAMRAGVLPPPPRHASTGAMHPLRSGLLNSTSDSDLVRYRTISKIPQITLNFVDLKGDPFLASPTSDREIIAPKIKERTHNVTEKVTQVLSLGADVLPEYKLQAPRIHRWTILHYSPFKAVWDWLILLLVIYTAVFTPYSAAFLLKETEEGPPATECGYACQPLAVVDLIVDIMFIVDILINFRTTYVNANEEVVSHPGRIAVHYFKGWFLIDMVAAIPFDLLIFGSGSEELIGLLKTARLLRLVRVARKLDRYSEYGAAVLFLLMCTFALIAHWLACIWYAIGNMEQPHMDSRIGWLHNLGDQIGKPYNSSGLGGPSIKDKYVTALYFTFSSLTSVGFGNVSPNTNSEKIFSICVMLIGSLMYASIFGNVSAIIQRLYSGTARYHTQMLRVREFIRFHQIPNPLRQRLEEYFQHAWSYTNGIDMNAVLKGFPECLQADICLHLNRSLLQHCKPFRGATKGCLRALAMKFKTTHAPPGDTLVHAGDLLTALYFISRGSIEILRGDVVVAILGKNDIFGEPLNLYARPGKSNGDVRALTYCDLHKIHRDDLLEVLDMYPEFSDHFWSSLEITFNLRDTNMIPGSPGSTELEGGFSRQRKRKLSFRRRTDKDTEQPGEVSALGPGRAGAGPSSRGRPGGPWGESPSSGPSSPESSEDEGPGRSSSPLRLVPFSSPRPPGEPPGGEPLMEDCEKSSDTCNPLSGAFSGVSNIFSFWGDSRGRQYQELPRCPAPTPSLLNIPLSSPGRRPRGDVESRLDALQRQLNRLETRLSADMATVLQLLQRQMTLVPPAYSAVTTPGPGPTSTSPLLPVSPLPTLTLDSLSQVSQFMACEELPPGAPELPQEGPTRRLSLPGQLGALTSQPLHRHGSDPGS

[31] = target: T4, Voltage-gated inwardly rectifying potassium channel KCNH2; assay: Inhibition of human ERG by patch-clamp method
[32] = test system: HepG2; assay: Cytotoxicity against human HepG2 cells up to 1000 uM; format: cell-based
In short: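 Essential Cell Function panel in live HepG2 cells, measuring several cellular parameters.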

[33] = test system: Salmonella typhimurium; assay: Mutagenicity in Salmonella typhimurium in presence of liver S9 fraction by Ames test; format: toxicity, organism-based; conditions: salmonella enterica subsp. enterica serovar typhimurium
[34] = test system: Salmonella typhimurium; assay: Mutagenicity in Salmonella typhimurium in absence of liver S9 fraction by Ames test; format: toxicity, organism-based; conditions: salmonella enterica subsp. enterica serovar typhimurium
[35] = test system: Rattus norvegicus; assay: Toxicity in Sprague-Dawley rat assessed as change in core body temperature up to 100 mg/kg, po measured after 60 mins by rectal probe method; format: organism-based; conditions: in vivo, 1 h
[36] = test system: Rattus norvegicus; assay: Acute toxicity in Sprague-Dawley rat assessed as lethargy at 300 mg/kg, po administered for 14 days measured on day 1 during compound dosing; format: organism-based; conditions: in vivo, 336 h
In short: (§1)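 Male and female Sprague-Dawley rats in a 14-day dose-range-finding toxicity study with oral dose groups of 0, 30, 100 and 300 mg/kg. Animals were watched for clinical signs such as lethargy over the dosing period.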

[37] = test system: Rattus norvegicus; assay: Acute toxicity in Sprague-Dawley rat assessed as lethargy at 300 mg/kg, po administered for 14 days measured on day 2 to 14 during compound dosing; format: organism-based; conditions: in vivo, 336 h; in short: as §1
[38] = test system: Rattus norvegicus; assay: Acute toxicity in Sprague-Dawley rat assessed as hematological changes at 30 to 300 mg/kg, po administered for 14 days measured during compound dosing; format: organism-based; conditions: in vivo, 336 h
[39] = test system: Rattus norvegicus; assay: Acute toxicity in Sprague-Dawley rat assessed as histopathological abnormalities at 30 to 300 mg/kg, po administered for 14 days measured during compound dosing; format: organism-based; conditions: in vivo, 336 h
[40] = Stability of the compound; format: physicochemical

CN1CC[C@]23c4c5ccc(O)c4O[C@H]2[C@@H](O)C=C[C@H]3[C@H]1C5 [MORPHINE]
Activity [1]: Active
Activity [2]: Toxic

CC(C)(C)[C@@H](CO)NC(=O)c1nn(-c2c[n+]([O-])ccn2)c2c1C[C@@H]1C[C@H]21 [OLORINAB]
Emax [3]: 106%
pEC50 [4]: 8.12
Emax [5]: 100%
pEC50 [6]: 4.52 to 5.00
Activity [7]: 106%
half-life [8]: > 1 h
half-life [9]: > 1 h
half-life [10]: > 1 h
Kp at 2 h [11]: 0.04
fraction unbound [12]: 0.1 to 0.2
fraction unbound [13]: 0.1 to 0.2
fraction unbound [14]: 0.1 to 0.2
fraction unbound [15]: 0.1 to 0.2
fraction unbound [16]: 0.1 to 0.2
ED50 [17]: 2.3 mg/kg
inhibition (INH) [18]: Non-Toxic
Activity [19]: inactive
Activity [20]: inactive
Activity [21]: inactive
Activity [22]: inactive
Activity [23]: Active
solubility thermodynamic [24]: 2000 µg/mL (≈ 5.6 mM)
pIC50 [25]: < 4.30
pIC50 [26]: < 4.30
pIC50 [27]: < 4.30
pIC50 [28]: < 4.30
pIC50 [29]: < 4.30
pIC50 [30]: < 4.52
pIC50 [31]: < 4.52
Activity [32]: Non-Toxic
Activity [33]: Non-Toxic
Activity [34]: Non-Toxic
Activity [35]: Non-Toxic
Activity [36]: Toxic
Activity [37]: Non-Toxic
Activity [38]: Non-Toxic
Activity [39]: Non-Toxic
Stability [40]: Stable
